From ChEMBL document CHEMBL4831478, “Bispecific Estrogen Receptor α Degraders Incorporating Novel Binders Identified Using DNA-Encoded Chemical Library Screening” (J Med Chem, 2021)

What was measured:
[1] = target: T1, Estrogen receptor (Homo sapiens, UniProt P03372); test: Induction of ERalpha degradation in human MCF7 cells assessed as decrease in ERalpha protein expression incubated for 24 hrs by Western blot analysis; format: cell-based
T1 sequence (P03372 whole entry): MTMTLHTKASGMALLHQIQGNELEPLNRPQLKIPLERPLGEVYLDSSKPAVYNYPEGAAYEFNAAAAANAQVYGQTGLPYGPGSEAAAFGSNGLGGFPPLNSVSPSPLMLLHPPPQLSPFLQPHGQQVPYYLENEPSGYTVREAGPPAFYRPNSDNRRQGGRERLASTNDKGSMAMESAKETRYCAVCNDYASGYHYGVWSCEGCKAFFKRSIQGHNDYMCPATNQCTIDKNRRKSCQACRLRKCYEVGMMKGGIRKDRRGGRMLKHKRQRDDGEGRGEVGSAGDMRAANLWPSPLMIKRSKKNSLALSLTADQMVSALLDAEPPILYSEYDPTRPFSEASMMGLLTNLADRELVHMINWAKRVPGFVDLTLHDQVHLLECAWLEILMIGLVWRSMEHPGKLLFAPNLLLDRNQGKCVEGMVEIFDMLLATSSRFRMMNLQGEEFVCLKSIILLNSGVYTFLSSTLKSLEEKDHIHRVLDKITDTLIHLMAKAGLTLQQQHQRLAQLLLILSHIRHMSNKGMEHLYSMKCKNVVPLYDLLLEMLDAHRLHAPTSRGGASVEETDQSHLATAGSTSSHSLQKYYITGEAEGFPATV

[2] = test system: MCF7; test: Antiproliferative activity against human MCF7 cells assessed as growth inhibition preincubated with estradiol for 30 mins followed by compound addition and measured after 7 days by CellTiter-Glo assay; format: functional; conditions: MCF7, 168 h, time 7 day
Procedure, shortened: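 MCF7 cells seeded in hormone-deprived media for 72 h. All wells except minimum-signal controls received 0.1 nM estradiol for 30 min, then compound in a 10-point dose series. Incubated 7 days at 37 °C, 5% CO2; ATP content read by CellTiter-Glo 2.0. Duplicate runs averaged.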

[3] = test system: MCF7; test: Antiproliferative activity against human MCF7 cells assessed as growth inhibition preincubated with estradiol for 30 mins followed by compound addition and measured after 7 days by CellTiter-Glo assay; conditions: MCF7, 7 days
[4] = target: T1, Estrogen receptor; test: Binding affinity to recombinant His-tagged ERalpha LBD (307 to 554 residue) (unknown origin) expressed in Escherichia coli preincubated for 15 mins followed by ligand addition and measured after 1 hr by fluorescent polarization assay
Procedure, shortened: (§1)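 ERα LBD (aa 307–554), WT or D538G, S463P, Y537S, with N-terminal Avi-Tev-His tag, expressed in E. coli T7 Express (20 °C, 12 h, IPTG). Purified by Ni-NTA then size exclusion. Compound preincubated with protein 15 min, fluorescent ligand added, 1 h at room temperature. FP read ex 485/em 535 nm; duplicate runs averaged.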

[5] = target: T1, Estrogen receptor; test: Induction of ERalpha degradation in human MCF7 cells assessed as decrease in ERalpha protein expression incubated for 48 hrs under hormone-deprived medium by Western blot analysis; format: cell-based
Procedure, shortened: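 In-cell western: MCF7 seeded in hormone-deprived media for 72 h, then 10-point dose series in the same media for 48 h. Minimum-signal control compound at 1 μM. Cells fixed (4% formaldehyde), permeabilized (0.1% Triton X-100), blocked (3% fish gelatin), stained for ERα and α-tubulin, imaged; ERα normalized to tubulin.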

[6] = test system: MCF7; test: Antiproliferative activity against human MCF7 cells assessed as growth inhibition preincubated with estradiol for 30 mins followed by compound addition and measured after 72 hrs by CellTiter-Glo assay; format: functional
[7] = target: Estrogen receptor (Homo sapiens, UniProt P03372, Y537S); test: Binding affinity to ERalpha Y537S mutant (unknown origin) expressed in Escherichia coli preincubated for 15 mins followed by ligand addition and measured after 1 hr by fluorescent polarization assay; procedure, shortened: as §1
[8] = target: Estrogen receptor (Homo sapiens, UniProt P03372, S463P); test: Binding affinity to ERalpha S463P mutant (unknown origin) expressed in Escherichia coli preincubated for 15 mins followed by ligand addition and measured after 1 hr by fluorescent polarization assay; procedure, shortened: as §1
[9] = target: Estrogen receptor (Homo sapiens, UniProt P03372, D538G); test: Binding affinity to ERalpha D538G mutant (unknown origin) expressed in Escherichia coli preincubated for 15 mins followed by ligand addition and measured after 1 hr by fluorescent polarization assay; procedure, shortened: as §1
[10] = target: T1, Estrogen receptor; test: Induction of ERalpha degradation in human MCF7 cells assessed as decrease in ERalpha protein expression incubated for 48 hrs by Western blot analysis; format: cell-based
[11] = AUCinfinity in CD1 mouse at 10 mg/kg, sc administered as single dose […]; format: ADME, organism-based; set-up: route subcutaneous, dose 10 mg/kg; conditions: in vivo
[12] = Apparent permeability of compound across apical to basolateral side in MDCK cells; format: ADME, cell-based, Canis lupus familiaris; conditions: dog
[13] = Microsomal stability in mouse liver microsomes assessed as intrinsic clearance measured upto 60 mins; format: ADME, Microsome; conditions: read-out: CLH
Procedure, shortened: (§2)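 Compounds at 2 μM final incubated with pooled human or male mouse liver microsomes. Percent remaining measured at 0, 15, 30, 45 and 60 min and used to calculate in vitro half-life.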

[14] = Half life in CD1 mouse at 0.3 mg/kg, iv administered as cassette dosing […]; format: ADME, organism-based; conditions: in vivo
[15] = Plasma protein binding in human; format: ADME, cell-free; conditions: read-out: PPB
[16] = Cmax in CD1 mouse at 10 mg/kg, sc administered as single dose […]; format: ADME, organism-based; set-up: route subcutaneous, dose 10 mg/kg; conditions: in vivo
[17] = Bioavailability in CD1 mouse at 10 mg/kg, sc administered as single dose […]; format: ADME, organism-based; conditions: in vivo
[18] = Half life in CD1 mouse at 10 mg/kg, sc administered as single dose […]; format: ADME, organism-based; conditions: in vivo
[19] = Clearance in CD1 mouse at 0.3 mg/kg, iv administered as cassette dosing […]; format: ADME, organism-based; conditions: in vivo
[20] = Solubility of compound; format: physicochemical
[21] = Microsomal stability in human liver microsomes assessed as intrinsic clearance measured upto 60 mins; format: ADME, Microsome; conditions: read-out: CLH; procedure, shortened: as §2
[22] = Volume of distribution at steady state in CD1 mouse at 0.3 mg/kg, iv administered as cassette dosing […]; format: ADME, organism-based; conditions: in vivo, read-out: Vdss
[23] = Toxicity in CD1 mouse xenografted with human MCF7 cells assessed as change in body weight at 3 mg/mouse, sc administered once weekly for 28 days; conditions: in vivo, 672 h
[24] = test system: MCF7; test: Antitumor activity against human MCF7 cells xenografted in CD1 mouse assessed as tumor growth inhibition at 3 mg/kg, sc administered once daily for 28 days by caliper method; conditions: 672 h, read-out: TGI
[25] = target: T2, Estrogen receptor (Homo sapiens) (UniProt P03372); test: Induction of ERalpha degradation in human MCF7 cells assessed as degradation maximum incubated for 48 hrs under starved CSS media condition by Western blot analysis relative to control; format: cell-based
T2 sequence (whole entry): T1 sequence (P03372 whole entry)
Procedure, shortened: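 MCF7 cells in hormone-deprived media (agonist mode) or full-serum media (antagonist mode) were treated with 1 μM compound over a 48 h time course. Cells were lysed and ERα was detected by western blot, with tubulin as the normalizer.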

Estrogen receptor (Homo sapiens, UniProt P03372, Y537S), sequence (P03372 whole entry Y537S): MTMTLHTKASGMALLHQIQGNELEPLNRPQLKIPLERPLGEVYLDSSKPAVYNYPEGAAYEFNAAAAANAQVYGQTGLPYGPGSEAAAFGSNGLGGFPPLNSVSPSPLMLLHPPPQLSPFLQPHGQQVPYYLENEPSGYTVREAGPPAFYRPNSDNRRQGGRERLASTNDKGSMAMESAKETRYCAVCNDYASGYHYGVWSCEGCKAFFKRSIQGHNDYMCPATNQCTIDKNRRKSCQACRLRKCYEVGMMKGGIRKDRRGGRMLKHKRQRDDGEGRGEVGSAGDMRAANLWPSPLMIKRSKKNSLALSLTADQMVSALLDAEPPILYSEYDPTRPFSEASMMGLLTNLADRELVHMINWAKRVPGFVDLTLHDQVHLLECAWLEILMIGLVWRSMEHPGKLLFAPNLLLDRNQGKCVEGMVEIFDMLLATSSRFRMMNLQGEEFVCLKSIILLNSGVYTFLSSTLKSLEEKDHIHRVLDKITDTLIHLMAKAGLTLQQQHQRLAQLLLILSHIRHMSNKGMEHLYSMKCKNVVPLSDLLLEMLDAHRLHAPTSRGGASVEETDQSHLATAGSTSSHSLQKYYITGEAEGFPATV
Estrogen receptor (Homo sapiens, UniProt P03372, S463P), sequence (P03372 whole entry S463P): as the sequence (P03372 whole entry Y537S) above, with S463P, S537Y counted along it
Estrogen receptor (Homo sapiens, UniProt P03372, D538G), sequence (P03372 whole entry D538G): as the sequence (P03372 whole entry Y537S) above, with S537Y, D538G counted along it

Structure (SMILES) | GI50 [2] | IC50 [4] | GI50 [6] | IC50 [7] | IC50 [8] | IC50 [9] | other results
CN[C@H](C)C(=O)N[C@H](C(=O)N1CCC[C@H]1c1nc(C(=O)c2ccc(F)cc2)cs1)C1CCN(C(=O)COCCOCc2cn(CCOc3ccc(Cn4c(-c5ccc(O)cc5)c(C)c5cc(O)ccc54)cc3)nn2)CC1 | > 10000 nM | 52 nM | – | – | – | – | DC50 [1]: > 10000 nM; GI50 [3]: > 10000 nM
Oc1cccc(CN(CCCN2CCCCC2)CC2(c3ccccc3F)CCCC2)c1Cl | – | 960 nM | – | – | – | – | –
CN[C@@H](C)C(=O)N[C@H](C(=O)N1CCC[C@H]1c1nc(C(=O)c2cccc(OCCOCc3cn(CCOc4ccc(Cn5c(-c6ccc(O)cc6)c(C)c6cc(O)ccc65)cc4)nn3)c2)cs1)C1CCCCC1 | 51 nM | 7.3 nM | > 10000 nM | 61 nM | 24 nM | 40 nM | DC50 [10]: 174 nM
C[C@]12CC[C@@H]3c4ccc(O)cc4C[C@@H](CCCCCCCCC[S+]([O-])CCCC(F)(F)C(F)(F)F)[C@H]3[C@@H]1CC[C@@H]2O (stereo partly drawn) [FULVESTRANT] | – | – | – | – | – | – | Activity [23]: Non-Toxic; inhibition in vivo at 3 mg/kg [24]: 91.6%
CN(Cc1cccc(O)c1Cl)CC1(c2ccccc2OCCN2CCCCC2)CCCC1 | 3140 nM | > 10000 nM | > 10000 nM | – | – | – | –
Cc1ncsc1-c1ccc(CNC(=O)N2C[C@H](O)CC2C(=O)[C@H](NC(=O)C2(F)CC2)C(C)(C)C)c(OCCOCc2cn(CCOc3ccc(Cn4c(-c5ccc(O)cc5)c(C)c5cc(O)ccc54)cc3)nn2)c1 (stereo partly drawn) | 34 nM | 5.3 nM | > 10000 nM | 52 nM | 14 nM | 29 nM | DC50 [10]: 27 nM
Cc1c(-c2ccc(O)cc2)n(Cc2ccc(OCCn3cc(COCCOc4cccc5c4C(=O)N(C4CCC(=O)NC4=O)C5=O)nn3)cc2)c2ccc(O)cc12 (stereo not drawn) | 3250 nM | 1.6 nM | > 10000 nM | 3.2 nM | 2.1 nM | 4.7 nM | DC50 [5]: 2500 nM
Oc1cccc(CN(CC2(c3ccccc3F)CCCC2)c2ccccc2)c1Cl | > 10000 nM | 15 nM | < 5 nM | – | – | – | –
Cc1ncsc1-c1ccc([C@H](C)NC(=O)[C@@H]2C[C@@H](O)CN2C(=O)[C@@H](NC(=O)COCCOCCOCc2cn(CCOc3ccc(Cn4c(-c5ccc(O)cc5)c(C)c5cc(O)ccc54)cc3)nn2)C(C)(C)C)cc1 | 211 nM | 22 nM | > 10000 nM | 15 nM | 6 nM | 9.3 nM | DC50 [5]: 9 nM
Oc1cccc(CN(CCN2CCCCC2)CC2(c3ccccc3F)CCCC2)c1Cl | – | > 10000 nM | – | – | – | – | –

Second part, led by results:

GI50 [2] | IC50 [4] | GI50 [6] | IC50 [7] | IC50 [8] | IC50 [9] | Structure (SMILES) | other results
247 nM | 11 nM | > 10000 nM | 8.1 nM | 21 nM | 287 nM | Cc1ncsc1-c1ccc([C@H](C)NC(=O)[C@@H]2C[C@@H](O)CN2C(=O)[C@@H](NC(=O)COCc2cn(CCOc3ccc(Cn4c(-c5ccc(O)cc5)c(C)c5cc(O)ccc54)cc3)nn2)C(C)(C)C)cc1 | DC50 [5]: 20 nM
165 nM | 17 nM | > 10000 nM | 332 nM | 170 nM | 269 nM | Cc1ncsc1-c1ccc([C@H](C)NC(=O)[C@@H]2C[C@@H](O)CN2C(=O)[C@H](NC(=O)COCc2cn(CCOc3ccc(N(Cc4cccc(O)c4Cl)CC4(c5ccccc5F)CCCC4)cc3)nn2)C(C)(C)C)cc1 | DC50 [10]: 4.2 nM; AUC(0-inf) [11]: 9.8 µM·h; Papp A→B [12]: < 0.1 ×10⁻⁶ cm/s; microsomal CLint [13]: 199 µL/min/mg; half-life [14]: 2.7 h; fraction unbound [15]: < 0.004; Cmax [16]: 1500 nM; bioavailability [17]: 83%; half-life [18]: 21 h; clearance [19]: 20 mL/min/kg; solubility [20]: < 0.2 µM; microsomal CLint [21]: 31 µL/min/mg; Vd [22]: 1.24 L/kg
> 10000 nM | 15 nM | 550 nM | 8.1 nM | 21 nM | 7.2 nM | CN(Cc1cccc(O)c1Cl)CC1(c2ccccc2F)CCCC1 | –
3100 nM | 83 nM | > 10000 nM | – | – | – | Oc1cccc(CN(CCOCCN2CCCCC2)CC2(c3ccccc3F)CCCC2)c1Cl | –
> 10000 nM | 71 nM | 460 nM | 24 nM | 110 nM | 45 nM | CN(Cc1cccc(O)c1Cl)C(C1CCCC1)C(F)(F)F (stereo not drawn) | –
68 nM | 8 nM | > 10000 nM | – | – | – | Oc1cccc(CN(CC2(c3ccccc3F)CCCC2)c2ccc(OCCN3CCCCC3)cc2)c1Cl | DC50 [5]: 15 nM; Activity [25]: 70%
335 nM | 22 nM | > 10000 nM | 38 nM | 18 nM | 27 nM | Cc1ncsc1-c1ccc([C@H](C)NC(=O)[C@@H]2C[C@@H](O)CN2C(=O)[C@@H](NC(=O)COCCOCc2cn(CCOc3ccc(Cn4c(-c5ccc(O)cc5)c(C)c5cc(O)ccc54)cc3)nn2)C(C)(C)C)cc1 | DC50 [5]: 20 nM
> 10000 nM | 62 nM | < 5 nM | – | – | – | CN(Cc1cccc(O)c1Cl)CC1(c2ccc(OCCN3CCCCC3)cc2F)CCCC1 | –
